Bioassay records: PubChem, several laboratories
PKA-R1A act = PKA-R1A complex activation | P00514+P68181 | PKA-R1A dissociation, Cy5-IP20 fluorescence polarization; scaled: DMSO 0%, 113 µM cGMP 100% | activation, % at 11.4 µM | hit rate 0.083% among 340,000 | AID 504707;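 active = percent activation above the mean of all tested compounds plus 3 SD, cut at about 19% in these data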;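 also: higher means more PKAc released from R1A so a rise in polarization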
Rpn11 block = Rpn11 (human) deubiquitinase inhibition; human 26S proteasome, Ub4-pepOG fluorescence polarization; 20S core pre-blocked with epoxomicin; calls only at 20 µM; hit rate 0.59% among 360,000; AID 588493;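 active = inhibition at 20 µM, scaled to each plate's controls, above about 33%, limit read from the data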
PKA-R2B activ = PKA-R2B complex activation; P22694+P31323; PKA-R2B holoenzyme dissociation, Cy5-IP20 fluorescence polarization; R2B truncated from residue 108, S112A mutant; 0% DMSO only, 100% 113 µM cGMP; activation, % at 11.4 µM; hit rate 0.079% among 340,000; AID 504700;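 active = activation above a cutoff set at the mean over all compounds plus 3 SD, cut at about 18% in these data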;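 also: higher means more holoenzyme dissociation and a rise in polarization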
HNF4A DNA FP = change in binding of human HNF4 alpha to DNA. P41235. HNF4a-FITC DNA binding, fluorescence polarization, 1 h. activity change, % at 10 µM. hit rate 0.3% among 360,000. AID 1224865; in the data active = activity change above about 30%, passing the limit was not always enough
TPT1 inhibitor = blocks Candida albicans tRNA 2'-phosphotransferase; recombinant caTPT1, FP RNA substrate dephosphorylation; hit rate 0.81% among 300,000; inhibition, % at 5 µM;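 active = inhibition above the mean of all tested compounds plus 3 SD, set per screening campaign, cut at about 24% in these data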;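 also: plate controls were DMSO alone for no effect and ferristatin control at 100 nM for full effect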
CSN inh = inhibitors of human CSN-mediated cullin deneddylation; Q92905; Purified CSN, SCF-Nedd8-OG deneddylation, fluorescence polarization; inhibition, % at 12.5 µM; hit rate 0.38% among 360,000;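 active = pattern-corrected inhibition above about 35%, with an unprinted fluorescence ratio check between 0.5 and 1.5, limit read from the data, passing the limit was not always enough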;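 also: 0% = enzyme with substrate and 100% = substrate without enzyme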
Target sequence (Q92905 whole entry, looked up, one chain of several): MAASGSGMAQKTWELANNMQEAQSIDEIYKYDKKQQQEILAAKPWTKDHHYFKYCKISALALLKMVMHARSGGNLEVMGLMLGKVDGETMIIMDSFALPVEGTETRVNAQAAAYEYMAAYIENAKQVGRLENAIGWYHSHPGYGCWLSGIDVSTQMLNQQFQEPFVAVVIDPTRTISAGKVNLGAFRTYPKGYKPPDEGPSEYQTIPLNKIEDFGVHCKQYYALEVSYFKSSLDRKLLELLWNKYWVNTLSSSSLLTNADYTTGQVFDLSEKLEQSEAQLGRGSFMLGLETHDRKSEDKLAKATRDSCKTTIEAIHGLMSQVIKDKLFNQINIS
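Assay system: purified human Csn5 enzyme expressed in HEK293T cells; measure: % inhibition; also added: SCFSkp2-Nedd8OG substrate at 10 nM final; technique: fluorescence polarization; times: reaction 90 min, room temperature; medium: Tris buffer pH 7.5, NaCl, DTT, Tween-20, trehalose, ovalbumin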
* = called active by the depositor; i = inactive; . = no result shown; + = active, no number. Rows were chosen to be rich in hits. Some 1.6% of all compounds tested hit in one or more screens of this group.

SMILES	PKA-R1A act	Rpn11 block	PKA-R2B activ	HNF4A DNA FP	TPT1 inhibitor	CSN inh
COc1ccc(NC(=O)CN(C)C(=O)CCCSc2nc3ccccc3[nH]2)cc1	-7	i	-7	1	0	2
N#Cc1c(-c2c(Cl)cccc2Cl)noc1/C=C/Nc1ccc(C(=O)O)cc1	-5	i	-6	2	3	-1
CCN1C(=O)/C(=C/c2cn(-c3ccccc3)nc2-c2cccnc2)SC1=S	12	.	4	40*	.	23
COc1cc(CNCCc2ccccc2)ccc1OCC(=O)NC(C)(C)C	-3	i	2	0	0	106*
COc1ccc(/C=N/NC(=O)c2ccc(COCC(F)(F)C(F)F)cc2)cc1	2	i	-4	1	2	-2
CCOC(=O)C(=NCCCN1CCOCC1)NNc1cccc(C(F)(F)F)c1	2	i	-2	-4	-3	-5
CCOC(=O)C1C(=O)NC(SCC(=O)OC)=C(C#N)C1c1ccccc1OCC (stereo unspecified)	3	i	-7	-1	2	-6
O=C1CC(N2C(=O)/C(=C/C=C/c3ccccc3)SC2=S)C(=O)N1c1ccccc1 (stereo unspecified)	-3	.	-3	19	78*	3
Cc1cccc(C)c1NC(=O)CN1CCN(C(=O)CNC(=O)Cc2cccc3ccccc23)CC1	4	i	-6	0	.	7
CCN1CCN(Cc2ccc(NC(=O)c3ccc(C)c(NC(=O)c4ccno4)c3)cc2C(F)(F)F)CC1	-9	i	-5	5	-1	9
O=C(CCc1nnc2ccc(N3CCCC3)nn12)Nc1ccc(F)cc1F	-9	i	0	-2	-3	-2
Cc1ccccc1OCC(=O)N1N=C(c2cccnc2)CC1(O)C(F)(F)F (stereo unspecified)	1	i	1	3	1	-6
O=C1/C(=C/c2ccncc2)SC(=S)N1C1CCCCC1	-1	i	8	0	0	5
Cc1ccn2cc(-c3ccc4c(c3)NC(=O)CO4)nc2c1	12	i	-17	8	2	54*
N#CCSc1nc2c(sc(=S)n2Cc2ccco2)c(=O)n1-c1ccc(F)cc1	0	i	-6	58*	1	5
O=C(C[C@H]1C[C@H](C(=O)N2CCOCC2)[C@@]2(CCC3CCCC3)c3[nH]c4cc(-c5ccco5)ccc4c3CCN2C1=O)NCCc1ccccn1	-2	i	4	6	.	8
O=C(/C=C/c1cc[n+](CC(=O)c2ccc3cccc4c3c2CC4)cc1)c1ccc2cccc3c2c1CC3	15	+	16	178	49*	113*
Cc1cccn2c(=O)c3cc(S(=O)(=O)c4ccccc4)c(=N)n(Cc4ccco4)c3nc12	2	i	8	-3	6	-3
Cc1ccc(NC(=O)C2CC(=O)N(c3ccc4c5c(cccc35)CC4)C2)cc1 (stereo unspecified)	1	i	-1	2	-3	35*
CSCCC(NC(=O)c1ccc(C(C)(C)C)cc1)C(=O)OCC(=O)N1CCCC1=O (stereo unspecified)	-4	i	9	0	.	67*
O=C(N/N=C/c1ccc(Cl)cc1Cl)c1ccncc1	-1	i	-5	0	3	9
CC1CC(C)(C)CC2(C1)NC(=O)N(CC(=O)Nc1ccc3[nH]c(=O)[nH]c3c1)C2=O (stereo unspecified)	-2	i	-3	9	.	73*
COc1ccc(OC)c(Nc2nc3nonc3nc2N2CCCCC2)c1	-11	.	-9	40*	-2	10
COc1cccc(CCNc2ccc(N3C(=O)CC(C)C3=O)cc2[N+](=O)[O-])c1 (stereo unspecified)	-17	i	-8	2	1	1
Nc1c(N(CCC2=CCCCC2)C(=O)c2ccc([N+](=O)[O-])o2)c(=O)[nH]c(=O)n1Cc1ccccc1	5	+	5	8	9	2
SMILES	PKA-R1A act	Rpn11 block	PKA-R2B activ	HNF4A DNA FP	TPT1 inhibitor	CSN inh
O=S(=O)(Nc1nc(-c2ccco2)c(-c2ccco2)s1)c1ccc(F)cc1F	0	i	6	-9	.	39*
O=[N+]([O-])c1cc(C(F)(F)F)cc([N+](=O)[O-])c1NCCCN1CCOCC1	-12	i	-12	62*	-3	-4
Cc1ccc(/C=N/c2sc(Cc3ccccc3)c(C)c2C(N)=O)o1	-3	i	-9	27	8	-7
COC(=O)c1cc(O)cc(OC)c1Oc1cc(C)cc(O)c1C(=O)O	-4	.	-7	-23	1	41*
O=C(N/N=C/c1ccc(N2CCOCC2)s1)c1ccccc1Br	1	i	-6	4	15	6
CCN1C(=O)C(=CC=CN(C)c2ccccc2)SC1=S	-7	.	0	176	.	64*
O=C(/C=C/c1ccc([N+](=O)[O-])cc1)N1CCN(S(=O)(=O)c2ccccc2)CC1	-17	i	-2	3	.	47*
COc1ccc(NC(=O)CN(C)C(=O)c2cccc(-n3cccc3)c2)cc1	-12	i	-13	26	0	30
COC(=O)C1C2CC3c4[nH]c5cc(OC)ccc5c4CCN3CC2CC(OC(=O)CC(C)=O)C1OC (stereo unspecified)	0	.	-4	49*	.	11
O=C(O)c1ccc2c(c1)C(=O)N(c1cccc(C(=O)/C=C/c3ccccc3)c1)C2=O	8	i	0	-4	-1	45*
Cc1sc2nc(CSC(C)C(=O)NC3(C#N)CCCCC3)[nH]c(=O)c2c1C (stereo unspecified)	-1	i	0	7	.	4
CCOC(=O)c1c(NC(=O)COC(=O)c2ccc(NC(=O)CC#N)cc2)sc(C(=O)NC)c1C	-7	i	1	-15	.	40*
CC(=O)Nc1ccc(S(=O)(=O)c2ccc(C)cc2)cc1	-1	i	-5	34*	-1	5
CC(=O)N/N=C(/c1ccccc1)C(O)c1ccccc1 (stereo unspecified)	4	i	-18	1	.	4
COc1cc2nc(CN3CCN(S(=O)(=O)c4ccccc4C(F)(F)F)CC3)[nH]c(=O)c2cc1OC	-11	i	-3	3	.	-3
N#C/C(=C\c1ccc([N+](=O)[O-])o1)c1nc2ccccc2[nH]1	.	.	.	.	29*	.
CCOc1ccc(-c2noc([C@@H]3O[C@H](CO)[C@@H](O)[C@H]3O)n2)cc1	.	i	.	2	.	-2
CCN(CC)S(=O)(=O)c1ccc(OC)c(NS(=O)(=O)c2cccc(C(=O)O)c2)c1	2	i	-26	-2	-2	-1
O=C1[C@H](Cc2ccccc2)NCC=CC[C@H](c2ccco2)N1Cc1ccccc1	-9	i	7	0	.	2
